Data as given in ChEMBL document CHEMBL4354843, “Structure-Based Design of a Potent and Selective Covalent Inhibitor for SRC Kinase That Targets a P-Loop Cysteine” (J Med Chem, 2020).

Experiments:
[1] = molecular target: Angiopoietin-1 receptor (Homo sapiens) (UniProt Q02763); test: Binding affinity to wild-type human partial length TIE2 (N804 to T1112 residues) expressed in bacterial expression system assessed as residual binding level at 1 uM by Kinomescan method relative to control
[2] = molecular target: Serine/threonine-protein kinase 38 (Homo sapiens) (UniProt Q15208); test: Binding affinity to wild-type human partial length NDR1 (N33 to E449 residues) expressed in mammalian expression system assessed as residual binding level at 1 uM by Kinomescan method relative to control
Procedure, shortened: (§1)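 Active-site-directed competition binding panel of 468 kinases (KinomeScan), compound at 1 μM. The read-out is kinase remaining bound, given as a percentage of the DMSO control. […]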

[3] = molecular target: Serine/threonine-protein kinase N2 (Homo sapiens) (UniProt Q16513); test: Binding affinity to wild-type human partial length PKN2 (E634 to C984 residues) expressed in bacterial expression system assessed as residual binding level at 1 uM by Kinomescan method relative to control
[4] = tested on: Tyrosine-protein kinase ABL1 (Homo sapiens), P00519 [M351T]; test: Binding affinity to human phosphorylated ABL1 M351T mutant (S229 to K512 residues) expressed in mammalian expression system assessed as residual binding level at 1 uM by Kinomescan method relative to control
Procedure, shortened: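 Active-site-directed KinomeScan competition binding panel covering 468 kinases, compound tested at 1 μM. Each readout is the kinase signal remaining with compound, expressed as a percentage of the DMSO control. […]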

[5] = molecular target: Homeodomain-interacting protein kinase 3 (Homo sapiens) (UniProt Q9H422); test: Binding affinity to wild-type human partial length HIPK3 (M153 to N562 residues) expressed in mammalian expression system assessed as residual binding level at 1 uM by Kinomescan method relative to control; procedure, shortened: as §1
[6] = molecular target: Calcium/calmodulin-dependent protein kinase type 1G (Homo sapiens) (UniProt Q96NX5); test: Binding affinity to wild-type human partial length CAMK1G (M1 to A342 residues) expressed in bacterial expression system assessed as residual binding level at 1 uM by Kinomescan method relative to control
[7] = molecular target: Serine/threonine-protein kinase Sgk2 (Homo sapiens) (UniProt Q9HBY8); test: Binding affinity to wild-type human partial length SGK2 (L54 to C427 residues) expressed in mammalian expression system assessed as residual binding level at 1 uM by Kinomescan method relative to control
Sequence of Serine/threonine-protein kinase Sgk2 (Homo sapiens) (Q9HBY8 whole entry, the tested form may be a part): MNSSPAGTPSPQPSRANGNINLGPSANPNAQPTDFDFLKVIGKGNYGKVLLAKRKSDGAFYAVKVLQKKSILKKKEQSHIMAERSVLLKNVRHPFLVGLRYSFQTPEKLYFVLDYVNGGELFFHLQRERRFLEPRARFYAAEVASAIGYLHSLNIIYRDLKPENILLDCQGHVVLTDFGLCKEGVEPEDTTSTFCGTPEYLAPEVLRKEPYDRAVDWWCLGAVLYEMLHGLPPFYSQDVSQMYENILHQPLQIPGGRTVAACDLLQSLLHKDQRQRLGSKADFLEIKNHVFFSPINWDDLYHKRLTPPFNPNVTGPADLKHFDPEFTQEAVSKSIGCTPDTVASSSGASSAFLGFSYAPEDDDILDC

[8] = molecular target: Serine/threonine-protein kinase DCLK1 (Homo sapiens) (UniProt O15075); test: Binding affinity to wild-type human partial length DCAMKL1 (L270 to A662 residues) expressed in mammalian expression system assessed as residual binding level at 1 uM by Kinomescan method relative to control
[9] = molecular target: Serine/threonine-protein kinase PLK2 (Homo sapiens) (UniProt Q9NYY3); test: Binding affinity to wild-type human partial length PLK2 (H58 to F354 residues) expressed in mammalian expression system assessed as residual binding level at 1 uM by Kinomescan method relative to control
Sequence of Serine/threonine-protein kinase PLK2 (Homo sapiens) (Q9NYY3 whole entry, looked up, the tested form may be a part): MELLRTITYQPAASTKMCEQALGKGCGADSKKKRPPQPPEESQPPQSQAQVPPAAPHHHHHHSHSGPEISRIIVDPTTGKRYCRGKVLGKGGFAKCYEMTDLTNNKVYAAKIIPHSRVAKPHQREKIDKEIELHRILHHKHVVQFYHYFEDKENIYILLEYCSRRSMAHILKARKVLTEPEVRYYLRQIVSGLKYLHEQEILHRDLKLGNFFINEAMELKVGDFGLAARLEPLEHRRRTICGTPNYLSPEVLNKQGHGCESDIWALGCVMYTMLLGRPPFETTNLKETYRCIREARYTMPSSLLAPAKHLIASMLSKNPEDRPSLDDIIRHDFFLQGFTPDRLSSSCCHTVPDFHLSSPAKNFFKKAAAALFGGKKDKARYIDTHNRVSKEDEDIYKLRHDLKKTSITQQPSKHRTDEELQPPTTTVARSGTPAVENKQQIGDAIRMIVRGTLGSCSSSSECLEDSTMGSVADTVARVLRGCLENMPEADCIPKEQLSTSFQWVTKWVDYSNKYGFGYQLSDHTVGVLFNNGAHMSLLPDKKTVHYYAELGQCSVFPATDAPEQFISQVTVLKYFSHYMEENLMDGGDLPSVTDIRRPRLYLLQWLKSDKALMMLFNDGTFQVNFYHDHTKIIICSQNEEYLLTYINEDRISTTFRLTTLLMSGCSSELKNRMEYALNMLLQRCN

[10] = molecular target: Ephrin type-A receptor 4 (Homo sapiens) (UniProt P54764); test: Binding affinity to wild-type human partial length EPHA4 (T601 to R897 residues) expressed in bacterial expression system assessed as residual binding level at 1 uM by Kinomescan method relative to control; procedure, shortened: as §1
Sequence of Ephrin type-A receptor 4 (Homo sapiens) (P54764 whole entry, the tested form may be a part): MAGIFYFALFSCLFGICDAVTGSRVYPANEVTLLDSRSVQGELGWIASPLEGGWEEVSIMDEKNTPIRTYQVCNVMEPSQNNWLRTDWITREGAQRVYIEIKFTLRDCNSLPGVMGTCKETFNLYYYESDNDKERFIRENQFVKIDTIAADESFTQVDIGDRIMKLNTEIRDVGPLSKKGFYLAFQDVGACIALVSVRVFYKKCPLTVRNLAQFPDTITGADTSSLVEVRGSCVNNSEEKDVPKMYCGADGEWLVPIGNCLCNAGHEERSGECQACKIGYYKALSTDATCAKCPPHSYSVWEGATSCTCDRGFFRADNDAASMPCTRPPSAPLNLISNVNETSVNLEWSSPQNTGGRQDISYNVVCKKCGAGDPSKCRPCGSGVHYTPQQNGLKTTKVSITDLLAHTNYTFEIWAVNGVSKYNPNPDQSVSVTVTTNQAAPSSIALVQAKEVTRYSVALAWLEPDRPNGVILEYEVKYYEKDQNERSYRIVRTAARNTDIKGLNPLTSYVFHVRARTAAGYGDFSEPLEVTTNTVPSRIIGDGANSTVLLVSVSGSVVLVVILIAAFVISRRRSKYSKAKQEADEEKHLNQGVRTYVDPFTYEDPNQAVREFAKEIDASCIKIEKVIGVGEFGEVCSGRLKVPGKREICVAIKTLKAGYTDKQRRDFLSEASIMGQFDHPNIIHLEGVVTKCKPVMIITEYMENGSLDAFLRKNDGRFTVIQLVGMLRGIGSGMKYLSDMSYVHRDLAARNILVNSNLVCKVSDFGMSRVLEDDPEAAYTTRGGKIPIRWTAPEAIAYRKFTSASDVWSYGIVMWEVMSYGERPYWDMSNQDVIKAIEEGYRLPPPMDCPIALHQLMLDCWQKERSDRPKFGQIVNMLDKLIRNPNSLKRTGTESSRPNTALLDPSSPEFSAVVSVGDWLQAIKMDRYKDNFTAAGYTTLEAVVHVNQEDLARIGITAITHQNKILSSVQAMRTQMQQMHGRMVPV

[11] = molecular target: Serine/threonine-protein kinase PAK 4 (Homo sapiens) (UniProt O96013); test: Binding affinity to wild-type human partial length PAK4 (Q144 to R438 residues) expressed in bacterial expression system assessed as residual binding level at 1 uM by Kinomescan method relative to control
Sequence of Serine/threonine-protein kinase PAK 4 (Homo sapiens) (O96013 whole entry, looked up, the tested form may be a part): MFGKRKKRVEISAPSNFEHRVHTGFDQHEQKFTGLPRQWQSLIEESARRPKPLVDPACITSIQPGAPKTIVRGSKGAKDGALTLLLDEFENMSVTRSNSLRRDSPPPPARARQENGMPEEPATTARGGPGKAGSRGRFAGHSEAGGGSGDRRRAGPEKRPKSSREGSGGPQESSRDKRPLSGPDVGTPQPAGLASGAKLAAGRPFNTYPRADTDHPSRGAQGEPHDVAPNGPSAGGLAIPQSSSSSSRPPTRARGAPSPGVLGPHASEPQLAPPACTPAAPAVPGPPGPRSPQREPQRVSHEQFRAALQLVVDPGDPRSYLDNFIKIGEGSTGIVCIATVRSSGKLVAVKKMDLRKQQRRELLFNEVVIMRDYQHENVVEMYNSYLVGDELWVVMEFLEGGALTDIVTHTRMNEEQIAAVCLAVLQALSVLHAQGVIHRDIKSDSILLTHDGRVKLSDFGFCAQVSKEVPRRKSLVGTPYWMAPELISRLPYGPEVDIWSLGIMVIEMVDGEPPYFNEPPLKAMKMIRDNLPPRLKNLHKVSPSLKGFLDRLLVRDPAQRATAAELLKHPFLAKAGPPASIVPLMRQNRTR

[12] = molecular target: Tyrosine-protein kinase TXK (Homo sapiens) (UniProt P42681); test: Binding affinity to wild-type human partial length TXK (L238 to W527 residues) expressed in bacterial expression system assessed as residual binding level at 1 uM by Kinomescan method relative to control
Sequence of Tyrosine-protein kinase TXK (Homo sapiens) (P42681 whole entry, the tested form may be a part): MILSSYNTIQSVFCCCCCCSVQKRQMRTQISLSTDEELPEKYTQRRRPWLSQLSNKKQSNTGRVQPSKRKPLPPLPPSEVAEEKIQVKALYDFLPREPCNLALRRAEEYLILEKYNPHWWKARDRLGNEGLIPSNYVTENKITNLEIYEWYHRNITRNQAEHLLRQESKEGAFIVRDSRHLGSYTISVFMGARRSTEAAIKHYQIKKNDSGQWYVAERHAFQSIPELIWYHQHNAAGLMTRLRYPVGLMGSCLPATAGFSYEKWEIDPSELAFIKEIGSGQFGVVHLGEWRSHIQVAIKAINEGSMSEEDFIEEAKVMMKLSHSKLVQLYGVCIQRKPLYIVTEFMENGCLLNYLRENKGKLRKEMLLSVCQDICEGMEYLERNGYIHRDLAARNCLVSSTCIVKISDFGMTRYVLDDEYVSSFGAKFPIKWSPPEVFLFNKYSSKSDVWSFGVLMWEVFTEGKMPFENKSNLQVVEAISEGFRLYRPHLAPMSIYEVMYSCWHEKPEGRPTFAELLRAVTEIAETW
Procedure, shortened: (§2)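 Active site-directed competition binding panel (KinomeScan, 468 kinases). Test compound at 1 μM. Read-out is kinase binding remaining versus DMSO control, expressed as percent of control. Scores above 35% are treated as weak binding.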

[13] = molecular target: Dual specificity protein kinase CLK4 (Homo sapiens) (UniProt Q9HAZ1); test: Binding affinity to wild-type human partial length CLK4 (R135 to K481 residues) expressed in bacterial expression system assessed as residual binding level at 1 uM by Kinomescan method relative to control
Sequence of Dual specificity protein kinase CLK4 (Homo sapiens) (Q9HAZ1 whole entry, looked up, the tested form may be a part): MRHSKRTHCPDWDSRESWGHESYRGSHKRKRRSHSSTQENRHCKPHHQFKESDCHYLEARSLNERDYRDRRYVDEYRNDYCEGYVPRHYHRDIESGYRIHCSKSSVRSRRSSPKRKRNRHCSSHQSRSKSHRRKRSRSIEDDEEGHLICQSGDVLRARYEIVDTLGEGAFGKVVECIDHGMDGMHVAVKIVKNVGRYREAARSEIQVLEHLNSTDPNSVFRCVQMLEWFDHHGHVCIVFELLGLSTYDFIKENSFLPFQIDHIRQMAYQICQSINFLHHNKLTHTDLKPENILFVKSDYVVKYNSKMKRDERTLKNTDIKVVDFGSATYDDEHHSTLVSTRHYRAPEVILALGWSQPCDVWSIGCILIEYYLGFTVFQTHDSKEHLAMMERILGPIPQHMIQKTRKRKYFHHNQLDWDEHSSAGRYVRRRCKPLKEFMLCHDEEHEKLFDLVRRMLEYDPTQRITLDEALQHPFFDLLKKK

[14] = molecular target: Serine/threonine-protein kinase Chk2 (Homo sapiens) (UniProt O96017); test: Binding affinity to wild-type human partial length CHEK2 (S253 to E574 residues) expressed in bacterial expression system assessed as residual binding level at 1 uM by Kinomescan method relative to control
Procedure, shortened: (§3)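 KinomeScan, an active site-directed competition binding panel of 468 kinases. The test compound was at 1 μM. The readout is remaining kinase binding as a percentage of the DMSO control. Scores above 35% were treated as weak binding and not listed.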

[15] = molecular target: Serine/threonine-protein kinase/endoribonuclease IRE1 (Homo sapiens) (UniProt O75460); test: Binding affinity to wild-type human partial length ERN1 (S551 to E852 residues) expressed in mammalian expression system assessed as residual binding level at 1 uM by Kinomescan method relative to control; procedure, shortened: as §1
Sequence of Serine/threonine-protein kinase/endoribonuclease IRE1 (Homo sapiens) (O75460 19-977 limits assumed): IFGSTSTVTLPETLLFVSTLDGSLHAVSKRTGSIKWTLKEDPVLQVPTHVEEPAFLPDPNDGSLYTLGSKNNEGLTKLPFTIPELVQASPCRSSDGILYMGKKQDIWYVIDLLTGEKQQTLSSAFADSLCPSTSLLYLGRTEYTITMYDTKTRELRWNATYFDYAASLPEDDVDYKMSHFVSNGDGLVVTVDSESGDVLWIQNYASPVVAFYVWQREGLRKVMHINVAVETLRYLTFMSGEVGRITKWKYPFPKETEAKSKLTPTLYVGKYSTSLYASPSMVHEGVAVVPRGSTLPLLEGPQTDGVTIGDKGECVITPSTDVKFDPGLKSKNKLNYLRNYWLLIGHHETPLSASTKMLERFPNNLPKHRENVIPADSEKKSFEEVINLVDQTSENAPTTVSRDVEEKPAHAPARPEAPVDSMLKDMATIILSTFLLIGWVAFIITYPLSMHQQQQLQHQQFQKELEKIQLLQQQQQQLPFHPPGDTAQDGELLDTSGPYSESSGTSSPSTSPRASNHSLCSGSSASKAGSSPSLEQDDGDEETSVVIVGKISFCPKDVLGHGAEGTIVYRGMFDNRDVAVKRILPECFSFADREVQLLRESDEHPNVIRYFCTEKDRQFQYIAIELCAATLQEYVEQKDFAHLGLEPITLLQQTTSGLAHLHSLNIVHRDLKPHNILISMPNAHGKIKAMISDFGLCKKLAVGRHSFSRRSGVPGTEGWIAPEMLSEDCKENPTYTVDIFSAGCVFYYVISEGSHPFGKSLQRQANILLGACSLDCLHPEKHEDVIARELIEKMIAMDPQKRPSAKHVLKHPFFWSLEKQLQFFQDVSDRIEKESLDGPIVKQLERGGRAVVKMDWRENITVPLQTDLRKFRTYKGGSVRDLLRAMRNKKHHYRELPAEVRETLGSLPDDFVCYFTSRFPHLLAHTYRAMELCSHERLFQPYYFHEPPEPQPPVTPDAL

[16] = molecular target: Tyrosine-protein kinase Fes/Fps (Homo sapiens) (UniProt P07332); test: Binding affinity to wild-type human partial length FES (I527 to R822 residues) expressed in bacterial expression system assessed as residual binding level at 1 uM by Kinomescan method relative to control
[17] = molecular target: Mitogen-activated protein kinase 8 (Homo sapiens) (UniProt P45983); test: Binding affinity to wild-type human full length JNK1 (M1 to Q384 residues) expressed in mammalian expression system assessed as residual binding level at 1 uM by Kinomescan method relative to control; procedure, shortened: as §3
Sequence of Mitogen-activated protein kinase 8 (Homo sapiens) (P45983 whole entry, the tested form may be a part): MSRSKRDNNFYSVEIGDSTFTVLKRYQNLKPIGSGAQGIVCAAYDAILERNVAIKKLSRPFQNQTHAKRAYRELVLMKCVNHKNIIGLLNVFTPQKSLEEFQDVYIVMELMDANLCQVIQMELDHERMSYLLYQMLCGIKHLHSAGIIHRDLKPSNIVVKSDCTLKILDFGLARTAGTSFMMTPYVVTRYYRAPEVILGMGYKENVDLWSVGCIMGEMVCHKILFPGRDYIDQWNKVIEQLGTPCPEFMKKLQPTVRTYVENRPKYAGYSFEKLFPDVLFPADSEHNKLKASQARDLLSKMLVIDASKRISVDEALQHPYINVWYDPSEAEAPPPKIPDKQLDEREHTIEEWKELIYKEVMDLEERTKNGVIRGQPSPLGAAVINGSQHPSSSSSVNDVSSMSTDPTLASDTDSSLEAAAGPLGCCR

[18] = molecular target: Dual specificity protein kinase TTK (Homo sapiens) (UniProt P33981); test: Binding affinity to wild-type human partial length TTK (N505 to V798 residues) expressed in bacterial expression system assessed as residual binding level at 1 uM by Kinomescan method relative to control; procedure, shortened: as §2
[19] = molecular target: Protein kinase C eta type (Homo sapiens) (UniProt P24723); test: Binding affinity to wild-type human partial length PRKCH (S324 to P683 residues) expressed in bacterial expression system assessed as residual binding level at 1 uM by Kinomescan method relative to control
[20] = molecular target: Serine/threonine-protein kinase 3 (Homo sapiens) (UniProt Q13188); test: Binding affinity to wild-type human partial length MST2 (D17 to E318 residues) expressed in bacterial expression system assessed as residual binding level at 1 uM by Kinomescan method relative to control
[21] = molecular target: Ephrin type-A receptor 7 (Homo sapiens) (UniProt Q15375); test: Binding affinity to wild-type human partial length EPHA7 (Y608 to S912 residues) expressed in bacterial expression system assessed as residual binding level at 1 uM by Kinomescan method relative to control
[22] = molecular target: Protein kinase C theta type (Homo sapiens) (UniProt Q04759); test: Binding affinity to wild-type human partial length PRKCQ (L350 to S706 residues) expressed in bacterial expression system assessed as residual binding level at 1 uM by Kinomescan method relative to control; procedure, shortened: as §1

## C=CC(=O)Nc1ccccc1Nc1nc(Nc2ccc(N3CCN(C)CC3)cc2)ncc1C(=O)Nc1c(C)cccc1Cl
[1]
  Activity: 100%
[2]
  Activity: 90%
[3]
  Activity: 100%
[4]
  Activity: 0.8%
[5]
  Activity: 99%
[6]
  Activity: 100%
[7]
  Activity: 100%
[8]
  Activity: 100%
[9]
  Activity: 100%
[10]
  Activity: 75%
[11]
  Activity: 100%
[12]
  Activity: 17%
[13]
  Activity: 100%
[14]
  Activity: 90%
[15]
  Activity: 98%
[16]
  Activity: 100%
[17]
  Activity: 88%
[18]
  Activity: 94%
[19]
  Activity: 100%
[20]
  Activity: 100%
[21]
  Activity: 100%
[22]
  Activity: 86%
